# Screens deposited in PubChem by Johns Hopkins Ion Channel Center.
# Sampled rows, rich in hits. Any-hit rate of the full collection: about 3.5%.
# RGS4 block – RGS4 inhibitors, primary screen, cell-based, HEK293 M3R inducible RGS4, calcium flux; B-score at 10 µM; Fluo-4 calcium flux; active compounds read high; triggered by carbachol at its EC20; Regulator of G-protein signaling 4 (Homo sapiens), P49798; hit rate 0.45% among 310,000;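 active = B-score, a plate-corrected calcium signal, over three deviations above library mean, with baseline fluorescence within five deviations of library mean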;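 note: RGS4 expression induced by doxycycline in cells with stable M3 receptor; B-score is computed from the integrated fluorescence ratio over baseline after carbachol; higher B-score means a larger calcium signal and so more RGS4 inhibition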
# Target sequence (P49798 whole entry, looked up): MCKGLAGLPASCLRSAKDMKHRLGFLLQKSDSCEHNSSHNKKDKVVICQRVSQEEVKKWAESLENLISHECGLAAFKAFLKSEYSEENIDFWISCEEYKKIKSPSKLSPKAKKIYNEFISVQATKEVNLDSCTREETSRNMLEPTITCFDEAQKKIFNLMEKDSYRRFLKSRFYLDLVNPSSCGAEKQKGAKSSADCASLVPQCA
# MrgX1 antagonist – antagonists of human MrgX1 receptor, primary screen, HEK293 cells, Fluo-4 calcium flux; AID 588676, 2011; B-score at 10 µM; BAM8-22 antagonism; active compounds read low; hit rate 1.3% among 310,000; Mas-related G-protein coupled receptor member X1 (Homo sapiens), Q96LB2;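 active = calcium-response B-score plate-corrected more than 3 library SD below zero, starting fluorescence within 5 deviations, no agonist response on first addition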;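 note: peak minus trough fluorescence over baseline after final BAM8-22 challenge near maximal dose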
# Target sequence (Q96LB2 whole entry, looked up): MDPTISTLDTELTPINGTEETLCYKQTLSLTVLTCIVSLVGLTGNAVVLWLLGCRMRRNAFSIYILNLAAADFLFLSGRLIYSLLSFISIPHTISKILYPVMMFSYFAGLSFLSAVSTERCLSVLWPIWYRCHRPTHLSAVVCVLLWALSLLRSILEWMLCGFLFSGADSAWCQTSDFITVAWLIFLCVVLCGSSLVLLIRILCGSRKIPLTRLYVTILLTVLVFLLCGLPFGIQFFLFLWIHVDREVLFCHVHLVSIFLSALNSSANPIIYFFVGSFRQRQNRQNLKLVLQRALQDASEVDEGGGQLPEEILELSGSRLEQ
# RGS4 act – RGS4 potentiators or activators, primary screen, cell-based, HEK293 M3R inducible RGS4, calcium flux. B-score at 10 µM. hit rate 0.92% among 310,000. carbachol calcium flux Fluo4; active compounds read low;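 active = B-score of the integrated calcium signal more than 4 SD below the library mean, with starting fluorescence not abnormally high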;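 note: negative B-score means reduced calcium response which marks RGS4 activation or potentiation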
#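 Also added: carbachol at ECmax as muscarinic agonist stimulus; Assay system: HEK293 cells with stable M3R and inducible RGS4; Timing: overnight RGS4 induction, 30 min dye load 37 °C, 20 min compound RT; Measured by: Fluo4-AM (2 µM) calcium-flux fluorescence, kinetic read.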
# MrgX1 ag – agonists of human MrgX1 receptor, primary screen, HEK293 cells, Fluo-4 calcium flux; Mas-related G-protein coupled receptor member X1 (Homo sapiens), Q96LB2; Fluo-4 calcium fluorescence, agonist mode; active compounds read high; B-score at 10 µM; hit rate 0.44% among 310,000; AID 588627, 2011;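 active = calcium response B-score plate-corrected fluorescence ratio at least 3 library SD, with starting fluorescence B-score inside 5 SD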
#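 Material: HEK293 cells stably expressing human MrgX1 receptor | Quantity: 15,000 cells per well | Times: Cells plated overnight, dye loaded 0.5 h 37 °C, 0.5 h room temperature | Measured by: Kinetic Fluo-4 NW fluorescence of intracellular calcium | Control set: Positive and negative controls per plate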
# MrgX1 PAM – positive allosteric modulators of MrgX1, primary screen, HEK293 cells, Fluo-4 calcium flux. Mas-related G-protein coupled receptor member X1 (Homo sapiens), Q96LB2. FDSS; active compounds read high. B-score at 10 µM. hit rate 0.63% among 310,000. AID 588675, 2011;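 active = plate-corrected calcium response at least 3 library SD above typical, normal starting fluorescence, not activating the receptor alone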;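 note: compound read alongside a low EC10 to EC30 dose of BAM8-22 agonist; peak minus trough fluorescence over baseline measured at the second addition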
# MrgX1 antag conf – MrgX1 receptor antagonists, duplicate retest, confirmation, HEK293 cells, Fluo-4 calcium flux. shares compounds with MrgX1 antagonist. BAM8-22 calcium flux; active compounds read low. remaining BAM8-22 calcium response % of control (active compounds read low), % at 10 µM. hit rate 19% among 2,300;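 active = remaining agonist calcium response no higher than 100% minus 3 SD of agonist-only control wells, with starting fluorescence near control levels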;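 note: agonist BAM8-22 given at a near maximal EC90 to ECmax level; peak minus minimum fluorescence divided by baseline after agonist addition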
# HEK293 Ca flux – nonspecific calcium signal in parental HEK293, confirmation, counter-screen for MrgX1 antagonist project, parental HEK293 cells, Fluo-4 calcium flux; shares compounds with MrgX1 antagonist; Fluo-4 calcium fluorescence, FDSS; fluorescence ratio F(max-min)/F0 at 10 µM; hit rate 2% among 4,000; AID 624111, 2012;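 active = duplicate-averaged calcium fluorescence ratio at least three times the standard deviation of buffer wells, a nonspecific response in parental cells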
# HEK293 Ca counter – calcium response in parental HEK293 cells, primary screen, counter-screen for MrgX1 allosteric activator project, cell-based, Fluo-4 calcium flux, duplicate; shares compounds with MrgX1 antagonist; Fluo-4 fluorescence ratio; active compounds read high; fluorescence ratio F(max-min)/F0 at 10 µM; hit rate 0.4% among 4,000;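 active = calcium fluorescence ratio, averaged over duplicates, at least 3 SD of the buffer-well ratio, meaning a nonspecific response in receptor-free cells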;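 note: untransfected parental HEK293 lacking MrgX1 used as counterscreen for MrgX1 allosteric activators; fluorescence change taken during the second addition on a kinetic imager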
# HEK293 Ca cntr2 – calcium response in parental HEK293 cells, primary screen, counter-screen for MrgX1 agonist project, cell-based, Fluo-4 calcium flux, duplicate, agonist mode; fluorescence ratio F(max-min)/F0 at 10 µM; Fluo-4 calcium fluorescence (FDSS); active compounds read high; hit rate 8.7% among 4,000; shares compounds with MrgX1 antagonist; AID 624115, 2012;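 active = calcium fluorescence ratio at least three times the spread of buffer wells, meaning a non-specific response in parental cells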
# Hits are given with their value; 0 = inactive; - = no result shown.
SMILES,RGS4 block,MrgX1 antagonist,RGS4 act,MrgX1 ag,MrgX1 PAM,MrgX1 antag conf,HEK293 Ca flux,HEK293 Ca counter,HEK293 Ca cntr2
COc1ccccc1CNC(=O)C1CCC1,0,-7.9,0,0,0,82%,0,0,0
CC(C)(C)N(Cc1ccccc1)C(=O)COC(=O)CSc1ccc([N+](=O)[O-])cc1,0,-9.9,0,0,0,0,0,0,0
O=C(NCSC1=NCCS1)c1ccccc1,0,-5.3,0,0,0,0,0,0,0
CCOC(=O)c1c(C)[nH]c(C)c1C(=O)CSc1nc2ccccc2c(=O)n1-c1ccc(F)cc1,0,-5.3,0,0,0,83%,0,0,0
O=C(NC(=S)NCCc1ccccc1)C1CCCCC1,0,0,0,0,0,-,-,-,-
Cc1ccc(CNC(=O)CC2C(=O)Nc3c2c(=O)n(C)c(=O)n3Cc2ccccc2)cc1 (stereo not drawn),0,0,0,0,0,-,-,-,-
CCOC(=O)c1sc(NC(=O)Nc2cccc(Cl)c2)cc1C,0,-6.1,0,0,0,57%,0,0,0
CC(C)C(NC(=O)c1cccs1)c1nnc(SCC(=O)Nc2nccs2)n1C (stereo not drawn),0,0,0,0,0,-,-,-,-
CCOC(=O)c1ccc(NC(=O)c2c(Cl)cc(C)nc2C)cc1,0,0,0,0,0,-,-,-,-
Cc1cc(C(=O)CSc2nnc(Cc3ccccc3)o2)c(C)n1Cc1ccc2c(c1)OCO2,0,-7.5,0,0,0,0,0,0,0
Cc1ccc2c(c1)CCCN2S(=O)(=O)c1cccc(C(=O)Nc2ccccc2C(=O)O)c1,0,-6.7,0,0,0,67%,0,0,0
COc1ccc(C)cc1-n1nnnc1SCC(=O)Nc1cccnc1Cl,0,-5.94,0,0,0,0,0,0,0
COC(=O)c1ccc(NC(=S)NCCc2cccc(C)c2)cc1,0,0,0,0,0,-,-,-,-
COc1cccc(NC(=O)Nc2ccc3c(c2)N(C)C(=O)CS3)c1,0,-7.3,0,0,0,42%,0,0,0
CC(/C=C1\SC(=S)N(NS(=O)(=O)c2ccc(C)cc2)C1=O)=C\c1ccccc1,0,-14,-7.3,0,0,0,0,0,47
CC(C(=O)NC1CCCCC1)N(Cc1ccccc1)C(=O)c1snc(C(N)=O)c1N (stereo not drawn),0,0,0,0,0,-,-,-,-
CCc1cc2c(=O)[nH]c(-c3ccncc3)nc2s1,0,-6.6,0,0,0,0,0,0,0
Cc1ccc2c(c1)N(C(=O)CCC(=O)NCCCN1CCN(C)CC1)CCO2,0,-8.7,0,0,0,0,0,0,0
O=C(c1ccc(Cn2c(=S)[nH]c3ccccc3c2=O)cc1)N1CCN(c2ccccn2)CC1,0,-8,0,0,0,84%,0,0,0
COc1cccc(CNC(=O)Cn2cccc2)c1,0,-9.8,0,0,0,81%,0,0,0
CC(=O)c1cccc(NC(=O)C2CCCCC2)c1,0,0,0,0,0,-,-,-,-
CCCc1nc2ccccc2c(=O)n1CC(=O)c1ccccc1,0,-5.77,0,0,0,0,0,0,0
CC(C)N1CC23C=CC(O2)C(C(=O)OCc2ccccc2)C3C1=O (stereo not drawn),0,-5,0,0,0,0,0,0,0
Cc1cccc(-c2nc(CSCC(=O)N3CCN(c4ccccn4)CC3)c(C)o2)c1,0,-8,0,0,0,58%,0,0,0
COC(=O)c1cccc(NC(=O)CSc2nnc(C)o2)c1,0,0,0,0,0,-,-,-,-
SMILES,RGS4 block,MrgX1 antagonist,RGS4 act,MrgX1 ag,MrgX1 PAM,MrgX1 antag conf,HEK293 Ca flux,HEK293 Ca counter,HEK293 Ca cntr2
Cc1cc(F)ccc1Oc1cc(NN2CCCCC2)c([N+](=O)[O-])cc1[N+](=O)[O-],0,0,0,0,0,-,-,-,-
CCCOc1ccc(C(=O)NNC(=O)c2cccc(S(=O)(=O)N3CCN(C(C)=O)CC3)c2)cc1OC,0,0,0,0,0,-,-,-,-
CN1C(=O)C(=O)/C(=C(/O)c2ccc(Br)cc2)C1c1ccc(F)cc1 (stereo not drawn),0,0,0,0,0,-,-,-,-
COC(=O)c1ccc(C(=O)N2CCCC(N3CCN(c4ccc(F)cc4)CC3)C2)nc1 (stereo not drawn),0,0,0,0,0,-,-,-,-
Cc1cccc(NC(=O)c2cc(NC(=O)c3ccco3)ccc2Cl)n1,-,-4.7,-,0,0,85%,0,0,0
C=CCn1c(SCC(=O)Nc2cc(C)on2)nnc1C1COc2ccccc2O1 (stereo not drawn),0,-6.1,0,0,0,85%,0,0,0
COCc1cc(=O)[nH]c(=S)[nH]1,0,-7.1,0,0,0,0,0,0,0
CC(CN1C(C)CCCC1C)OC(=O)c1ccc(Cl)cc1Cl (stereo not drawn),0,0,0,0,0,-,-,-,-
CCOCCCNC(=O)C(NC(=O)Cc1cccs1)c1ccc(OC)cc1 (stereo not drawn),0,0,0,0,0,-,-,-,-
COc1ccc(C(=O)NC(C)c2ccc(-n3ccnc3)cc2)c(OC)c1 (stereo not drawn),0,-10,0,0,0,0,0,0,0
CCOc1ccc(N2CC(C(=O)N3CCN(c4ccccn4)CC3)CC2=O)cc1 (stereo not drawn),0,-6.7,0,0,0,0,0,0,0
CC12CCC(C(=O)OC3CCCCC3)(OC1=O)C2(C)C (stereo not drawn),0,0,0,0,0,-,-,-,-
C=CCOc1c(Cl)cc(C(=S)N2CCCC2)cc1OCC,0,-6.9,0,0,0,0,0,0,0
O=C(Nc1ccc(OCC(F)(F)C(F)F)c(C(F)(F)F)c1)c1ccccc1O,0,-5.7,0,0,0,0,0,0,0
Cc1sc2ncnc(Sc3nnc4sc5ccccc5n34)c2c1C,0,0,0,0,0,-,-,-,-
CC(=O)Nc1ccc(C23CC4CC(CC(C4)C2)C3)cc1,0,0,0,0,0,-,-,-,-
Cc1cccc2cc(CN(CC3CCCO3)C(=O)c3ccco3)c(=O)[nH]c12 (stereo not drawn),0,-8.27,0,0,0,0,0,0,0
